Experimental data: article PMC6656587 (Bioorganic chemistry, 2019)
In brackets after ≈: the same amount, converted by molar mass.

What was measured:
[1] = test system: MCF-7 breast carcinoma cell line; conditions: read-out: IC50, phototoxicity; cited from earlier work
PAM212 keratinocytes = test: PAM212 keratinocyte growth inhibition with UVA light; type: cell-based, mouse; conditions: plus UVA light
[2] = known measured logP used in the discussion; ref not given; cited from earlier work
[3] = Solubility maximum under the assay's conditions; type: physicochemical; conditions: 37 °C, plasma or biological fluid, kinetic from dmso stock
plasmid pZeoSV DNA = test: Plasmid DNA nicking and unwinding assay with UVA light; type: biochemical; conditions: for Percentage of nicked plasmid: neutral agarose gels
How it was run: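 pZeoSV plasmid (75 ng per 10 μL) in TE buffer (10 mM Tris–HCl, 1 mM EDTA, pH 8), with test compound added from a 100× DMSO concentrate. UVA (320–400 nm) was given as for the cell cultures: 2.4 mW/cm2, 1.28 J/cm2. Aliquots taken before and after UVA were run on 1.2% neutral (Tris-acetate-EDTA) or alkaline agarose and stained with ethidium bromide. Percent nicked plasmid came from band image analysis.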

## O=c1ccc2ccc(O)cc2o1 [Compound 1, umbelliferone]
[1]
  IC50: 476 µM
PAM212 keratinocytes
  photo-activity on keratinocyte growth (in words): no activity

## Cc1cc(=O)oc2c(C)c(O)ccc12 [Compound 12, 4,8-dimethyl-7-hydroxycoumarin]
[2]
  logP: 2.1

## Cc1cc(=O)oc2c(C)c(O)c([N+](=O)[O-])cc12 [Compound 18, 4,8-dimethyl-6-nitro-7-hydroxycoumarin]
PAM212 keratinocytes
  photo-activity on keratinocyte growth (in words): no photocytotoxicity
[3]
  solubility: 100 µM (≈ 23.5 µg/mL)

## Cc1c(O)ccc2c(C(F)(F)F)cc(=O)oc12 [Compound 37, 4-trifluoromethyl-8-methyl-7-hydroxycoumarin]
PAM212 keratinocytes
  photo-activity on keratinocyte growth (in words): inactive

## O=c1cc(C(F)(F)F)c2ccc(O)cc2o1 [Compound 47, 4-trifluoromethyl-7-hydroxycoumarin]
PAM212 keratinocytes
  photo-activity on keratinocyte growth (in words): inactive

## C=CCOc1ccc2c(C)c(Br)c(=O)oc2c1C [Compound 58, 4,8-dimethyl-3-bromo-7-allyloxycoumarin]
Plasmid pZeoSV DNA; 1 μM coumarin plus UVA light
  Percentage of nicked plasmid: 3.2%
Plasmid pZeoSV DNA; 10 μM coumarin plus UVA light
  Percentage of nicked plasmid: 12.0%
Plasmid pZeoSV DNA; 100 μM coumarin plus UVA light
  Percentage of nicked plasmid: 20.2%
Plasmid pZeoSV DNA; plus UVA light, neutral gels
  effect on plasmid DNA (in words): concentration-dependent alteration in migration

## Cc1c(F)c(=O)oc2c(C)c(O)ccc12 [Compound 68, 3-fluoro-4,8-dimethyl-7-hydroxycoumarin]
PAM212 keratinocytes
  photo-activity on keratinocyte growth (in words): no activity

## Cc1c(I)c(=O)oc2c(C)c(O)ccc12 [Compound 71, 3-Iodo-4,8-dimethyl-7-hydroxycoumarin]
Plasmid pZeoSV DNA; 1 μM coumarin plus UVA light
  Percentage of nicked plasmid: 6.8%
Plasmid pZeoSV DNA; 10 μM coumarin plus UVA light
  Percentage of nicked plasmid: 80.2%
Plasmid pZeoSV DNA; 100 μM coumarin plus UVA light
  Percentage of nicked plasmid: 98.6%
Plasmid pZeoSV DNA; plus UVA light
  linearization of the plasmid compared to the 7-allyloxy ethers 14 and 58: nearly five times greater linearization
Plasmid pZeoSV DNA; plus UVA light, alkaline gels
  effect on plasmid DNA (in words): Generally similar results
Plasmid pZeoSV DNA; plus UVA light, neutral gels
  effect on plasmid DNA (in words): concentration-dependent alteration in migration
